The target in data set [1] is T1, human aryl hydrocarbon receptor (AhR) (Homo sapiens, UniProt P35869).
T1 sequence (P35869 11-848): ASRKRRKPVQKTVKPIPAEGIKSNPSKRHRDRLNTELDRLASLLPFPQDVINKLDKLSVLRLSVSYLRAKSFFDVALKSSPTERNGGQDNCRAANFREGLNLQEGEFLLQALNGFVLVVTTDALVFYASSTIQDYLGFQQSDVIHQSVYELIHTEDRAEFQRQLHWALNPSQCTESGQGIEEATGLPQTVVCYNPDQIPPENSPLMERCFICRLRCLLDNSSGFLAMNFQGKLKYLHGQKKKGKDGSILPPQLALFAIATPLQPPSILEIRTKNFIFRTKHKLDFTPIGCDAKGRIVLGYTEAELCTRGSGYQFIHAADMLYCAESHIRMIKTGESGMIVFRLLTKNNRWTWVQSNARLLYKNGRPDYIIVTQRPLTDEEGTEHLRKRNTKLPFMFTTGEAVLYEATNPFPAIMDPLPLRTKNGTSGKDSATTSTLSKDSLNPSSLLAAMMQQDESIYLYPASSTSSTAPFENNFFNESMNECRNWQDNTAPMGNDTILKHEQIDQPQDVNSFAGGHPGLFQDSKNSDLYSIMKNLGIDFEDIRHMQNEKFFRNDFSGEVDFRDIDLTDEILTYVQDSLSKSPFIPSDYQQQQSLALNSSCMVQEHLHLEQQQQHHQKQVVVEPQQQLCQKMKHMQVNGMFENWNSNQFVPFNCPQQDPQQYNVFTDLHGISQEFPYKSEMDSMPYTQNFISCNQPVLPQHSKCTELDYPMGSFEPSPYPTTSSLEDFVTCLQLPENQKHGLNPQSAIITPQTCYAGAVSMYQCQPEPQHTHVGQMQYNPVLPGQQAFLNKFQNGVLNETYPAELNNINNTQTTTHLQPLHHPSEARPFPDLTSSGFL
As to conditions: HepG2-AhR Lucia cells.

Another data set deals with CYP1A genes. Particulars: HepaRG cells; cited from earlier work.
A further data set in a line: MTT cytotoxicity, Caco-2. Particulars: human, Caco-2 cells. Format: cell-based.
The next data set can be described thus: MTT cytotoxicity, HepG2. In kind it is cell-based. Particulars: human, HepG2 cells.
The next data set can be described thus: MTT cytotoxicity, HepaRG. Format: cell-based, human. As to conditions: human, HepaRG cells (differentiated).
Another data set is described as follows: MTT cytotoxicity, MRC-5. Format: cell-based. Particulars: human, MRC-5 cells.
Another data set can be described thus: MTT cytotoxicity, MSC. In kind it is cell-based, human. As to conditions: human, adipose-derived mesenchymal stem cells (MSC).
A short description of a further data set: MTT cytotoxicity, T47D. As to conditions: human, T47D cells. In kind it is cell-based.
Data set [2] relates to Caco-2 cells. In words: Cell proliferation and migration. Format: cell-based, human. Particulars: for effect on cell proliferation rate vs media control: Caco-2, 10 µM, p < 0.05; for proliferation speed compared to control (100 %): Caco-2, 1 µM, 24 h; for effect on growth and proliferation vs media control: Caco-2, any tested concentration (0.1, 1, 10 µM). The method in brief:
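Cells were seeded at 100,000 cells/mL in 48-well plates and grown to 90–100 % confluence. Each monolayer was scratched with a pipette tip. Medium was then replaced with exposure medium containing 0.1, 1 or 10 µM test compound; cytochalasin D (1 mM) was the positive control. Wells were imaged by automated phase-contrast microscopy every 30 min for 24 h. Read-outs were cell-free area (mm2) and proliferation rate relative to media control (n = 8–16; one-way ANOVA, Dunnett's).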

Data set [3] can be described thus: Indole derivatives quantification in cell media. As to conditions: after 24 h of incubation. In kind it is physicochemical. The method in brief:
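Test compounds in cell media were measured by reversed-phase HPLC with fluorescence detection on a C18 column (2.2 µm, 150 × 2.1 mm) at 30 °C. A binary gradient ran from 50 mM KH2PO4 (pH 3.3) to that buffer/acetonitrile 700:300. Excitation was 270 nm and emission 350 nm. Compounds were identified by co-chromatography with authentic standards and quantified by peak area.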

In data set [4] the test system is Caco-2 cells. As to conditions: cited from earlier work.
In data set [5] the target is T1, human aryl hydrocarbon receptor (AhR). In words: cell-based.
In data set [6] the test system is V79–4 Chinese hamster fibroblasts. As to conditions: V79–4, 300 µM; cited from earlier work.
Data set [7] relates to adipose-derived mesenchymal stem cells (MSC). Nature of the data set: MTT cytotoxicity, MSC. Format: cell-based, human. Particulars: MSC, 24 h exposure, MTT, average ± SD.
Another data set relates to MRC-5 cells. Particulars: MRC-5, 30 µg/mL, exposure duration not specified; ref Yap et al. 52; cited from earlier work.
A further data set relates to MCF-7 cells. As to conditions: MCF-7, 100 µM; cited from earlier work.
In another data set the test system is V79 379 A cells. Particulars: 0.1 mM, 2-hour exposure; cited from earlier work.
Data set [8] concerns Caco-2 cells. As to conditions: Caco-2, 500–1000 µM, 72-hour exposure; ref Tomii et al. 31; cited from earlier work.
A further data set concerns HepaRG cells. In words: MTT cytotoxicity, HepaRG. Format: cell-based, human. As to conditions: HepaRG, 24 h exposure, MTT, average ± SD.
For another data set, the system named is goats. As to conditions: oral, 0.16 g/kg body weight, within 4–24 h; cited from earlier work.

The term EC50 denotes the concentration that produces a half-maximal response. High values mean a less potent agent, low ones a more potent agent.

Consider `c1ccc2c(c1)cc1ccc3cccc4ccc2c1c34` [BaP, benzo[a]pyrene, reference compound], for which the AhR agonist character result in data set [1] is on record as “partial agonists”.

Regarding `Cn1ccc2ccccc21` [1-MI], the “induction of CYP1A genes, % of the level of TCDD” value in the data set with CYP1A genes is reported as “about 50%”.

For `c1ccc2[nH]ccc2c1` [Indole, indole], the half-maximal effective concentration (EC50) at 24 h in the data set “MTT cytotoxicity, Caco-2” was > 100 µM; in the data set “MTT cytotoxicity, HepG2”, > 100 µM; in “MTT cytotoxicity, HepaRG”, > 100 µM; in “MTT cytotoxicity, MRC-5”, > 100 µM; in “MTT cytotoxicity, MSC”, > 100 µM; in “MTT cytotoxicity, T47D”, > 100 µM. Also, in the data set on Caco-2 cells [2], the “effect on cell proliferation rate vs media control” value is “significant reduction in cell proliferation rates”. The “recovery rate in cell media (actual vs nominal concentration)” value in [3] was “exceeding 100%”. Further, in [1], the AhR agonist character entry is “weak AhR ligand”. For the same molecule, the “concentration inducing toxic effects” value in the data set with Caco-2 cells [4] (Caco-2) was 5000 µM. In [5], this molecule registered a half-maximal effective concentration (EC50) of 32.1 µM.

As to `O=c1cc(-c2ccccc2)oc2ccc3ccccc3c12` [BNF, β-naphthoflavone, reference compound], the AhR agonist character result in [1] is listed as “partial agonists”.

With `Cc1ccc2cc[nH]c2c1` [6-MI], the “induction of CYP1A gene expression” value in the data set with CYP1A genes was “comparable to TCDD”.

As to `O=Cc1c[nH]c2ccccc12` [I3A, indole-3-aldehyde], the EC50 at 24 h in the data set “MTT cytotoxicity, Caco-2” is > 100 µM; in the data set “MTT cytotoxicity, HepG2”, > 100 µM; in the data set “MTT cytotoxicity, HepaRG”, 1.98 ± 0.73 µM; in “MTT cytotoxicity, MRC-5”, 49.8 ± 14.5 µM; in “MTT cytotoxicity, MSC”, 1.87 ± 0.83 µM; in the data set “MTT cytotoxicity, T47D” it was > 100 µM. In addition, the “proliferation speed compared to control (100 %)” value in the data set with Caco-2 cells [2] came to 71.3 ± 5.1%. The “effect on cell proliferation rate vs media control” value with Caco-2 cells [2] was “significant reduction in cell proliferation rates”. For the same molecule, the AhR agonist character entry in [1] is on record as “strong agonists”. The “reduction in cell viability” value in the data set with Caco-2 cells [4] (Caco-2, 160 µM, ref Liu et al. 30) is given as 89.6%. Besides, the response in data set [5] was half-maximal at 0.04 µM (EC50).

For `O=C(O)c1c[nH]c2ccccc12` [I3CA, indole-3-carboxylic acid], the EC50 at 24 h in the data set “MTT cytotoxicity, Caco-2” is > 100 µM; in “MTT cytotoxicity, HepG2”, > 100 µM; in the data set “MTT cytotoxicity, HepaRG” it was 53 ± 12.1 µM; in the data set “MTT cytotoxicity, MRC-5” it was 0.52 ± 0.08 µM; in “MTT cytotoxicity, MSC” it was 0.64 ± 0.31 µM; in “MTT cytotoxicity, T47D”, > 100 µM. Besides, in the data set with Caco-2 cells [2], the “effect on cell proliferation rate vs media control” value is recorded as “significant reduction in cell proliferation rates”. Moreover, the AhR agonist character entry in [1] is recorded as “strong agonists”. Also, the midpoint of the response in data set [5], the EC50, lay at 0.88 µM.

With `O=Cc1ccc2cc[nH]c2c1` [indole-6-carboxaldehyde], in [6], the toxicity entry is on record as “no toxicity”.

In data set [5], `Clc1cc2c(cc1Cl)Oc1cc(Cl)c(Cl)cc1O2` [TCDD, 2,3,7,8-tetrachlorodibenzo-p-dioxin, reference compound] displayed an EC50 of 0.0003 to 0.0023 µM.

With `Cc1cccc2[nH]ccc12` [4-MI], the “induction of CYP1A gene expression” value in the data set with CYP1A genes was “comparable to TCDD”.

In the case of `O=C(O)Cc1c[nH]c2ccccc12` [IAA, indole-3-acetic acid], the concentration for a half-maximal effect (EC50) at 24 h in the data set “MTT cytotoxicity, Caco-2” is 0.52 ± 0.12 µM; in “MTT cytotoxicity, HepG2”, > 100 µM; in “MTT cytotoxicity, HepaRG”, 2.21 ± 0.32 µM; in the data set “MTT cytotoxicity, MRC-5”, 2.55 ± 1.95 µM; in the data set “MTT cytotoxicity, MSC” it was > 100 µM; in “MTT cytotoxicity, T47D” it was 1.68 ± 0.46 µM. Also, in [7], the “Cytotoxic evaluation (EC50)” value is “did not show toxicity”. In addition, the “effect on growth and proliferation vs media control” value in the data set with Caco-2 cells [2] is listed as “no significant differences”. The cytotoxic effects entry in the data set on MRC-5 cells is on record as “no cytotoxic effects”. For the same molecule, the cytotoxicity result in the data set on MCF-7 cells is “did not show cytotoxicity”. For the same molecule, in the data set with V79 379 A cells, the cytotoxic response entry is “did not show a cytotoxic response”. Besides, the “effect on cell count and cytotoxicity (LDH assay)” value in the data set on Caco-2 cells [8] was “reduced Caco-2 cell count without causing cytotoxicity”.

For the molecule `O=C(O)CCc1c[nH]c2ccccc12` [IPA, indole-3-propionic acid], the EC50 at 24 h in “MTT cytotoxicity, Caco-2” is > 100 µM; in “MTT cytotoxicity, HepG2”, > 100 µM; in the data set “MTT cytotoxicity, HepaRG”, > 100 µM; in “MTT cytotoxicity, MRC-5” it was 0.91 ± 0.1 µM; in the data set “MTT cytotoxicity, MSC” it was 0.4 ± 0.14 µM; in the data set “MTT cytotoxicity, T47D” it was 2.02 ± 0.13 µM. Besides, the “Cytotoxic evaluation (EC50)” value with HepaRG cells is on record as “no sensitivity”. For the same molecule, the “effect on growth and proliferation vs media control” value in the data set on Caco-2 cells [2] is “no significant differences”. In data set [1], the AhR agonist character entry is given as “strong agonists”. Further, in [5], the EC50 came to 0.11 µM.

For the molecule `Cc1c[nH]c2ccccc12` [3-MI, 3-methylindole], the EC50 at 24 h was > 100 µM in “MTT cytotoxicity, Caco-2”; > 100 µM in the data set “MTT cytotoxicity, HepG2”; 66.4 ± 21.8 µM in “MTT cytotoxicity, HepaRG”; 21.9 ± 8.06 µM in the data set “MTT cytotoxicity, MRC-5”; 0.33 ± 0.1 µM in the data set “MTT cytotoxicity, MSC”; > 100 µM in “MTT cytotoxicity, T47D”. In the data set on Caco-2 cells [2] (Caco-2, 0.1 µM), the “effect on cell proliferation vs media control” value is on record as “significant decrease in proliferation”. In the data set on Caco-2 cells [2], the “proliferation speed compared to control (100 %)” value is on record as 68.2 ± 7.4%. The “effect on cell proliferation rate vs media control” value with Caco-2 cells [2] is given as “significant reduction in cell proliferation rates”. Moreover, the AhR agonist character entry in data set [1] is “partial agonists”. Also, the “induction of CYP1A genes, % of the level of TCDD” value in the data set with CYP1A genes is listed as “about 50%”. For the same molecule, the pulmonary toxicity findings entry in the data set on goats was “severe pulmonary edema, denuded bronchioles, and necrotic alveolar cells”. In data set [5], the EC50 was determined as 1.4 µM.

The values are drawn from article PMC11750580 (Toxicology Reports, 2024).
